Test results published in ChEMBL document CHEMBL1154891, “Cytotoxic acylphloroglucinol derivatives from the twigs of Garcinia cowa” (J Nat Prod, 2010).
Activity calls are given as the source filed them. The calls are words filed in the database; no cut-off is given here.

How the values were obtained:
HT-29 [1] = assay: Cytotoxicity against human HT-29 cells at 5 uM after 24 hrs by MTT assay; format: functional
HCT-116 = assay: Cytotoxicity against human HCT116 cells at 5 uM after 24 hrs by MTT assay; format: functional, cell-based
[2] = Cytotoxicity against human CCD-18Co cells at 5 uM after 24 hrs by MTT assay
HT-29 [3] = assay: Cytotoxicity against human HT-29 cells after 24 hrs by MTT assay; format: functional, cell-based; conditions: HT-29, 24 h
Method in brief: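 MTT read-out: 3 h at 37 °C, DMSO solubilization, A570 with 620 nm background. Viability relative to untreated control; IC50 derived. Cisplatin in saline run in parallel as positive control. Mean + SEM.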

[4] = Cytotoxicity against human CCD-18Co cells at 5 uM after 24 hrs by MTT assay; format: cell-based
Method in brief: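 CCD-18Co colon fibroblasts grown in MEM with 10% FBS and HEPES at 37 °C, 5% CO2, seeded overnight at 7 × 10^3 cells/well. MTT added for 3 h at 37 °C, formazan dissolved in DMSO, A570 read with 620 nm background subtraction. Untreated = 100%. Triplicate, ≥3 independent experiments, mean + SEM.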

## CC(C)=CC[C@@H]1C[C@@]23C[C@@H](CC=C(C)C)C(C)(C)[C@](CC=C(C)C)(C(=O)C(C(=O)c4ccc(O)c(O)c4)=C2OC1(C)C)C3=O
HT-29 [1]
  Activity: Active
HCT-116
  Activity: Active
[2]
  Activity: Non-toxic
HT-29 [3]
  IC50: 5.1 µM
[4]
  Activity: Non-toxic

## C=C(C)[C@@H]1C[C@]23C[C@@H](CC=C(C)C)C(C)(C)[C@](CC=C(C)C)(C(=O)C(C(=O)c4ccc(O)c(O)c4)=C2O[C@H]1C=C(C)C)C3=O [GARCICOWIN D]
HT-29 [1]
  Activity: 57.7%
[2]
  Activity: Non-toxic
[4]
  Activity: Non-toxic

## C=C(C)[C@@H]1C[C@]23C[C@H](CC=C(C)C)C(C)(C)[C@](CC=C(C)C)(C(=O)C(C(=O)c4ccc(O)c(O)c4)=C2O[C@H]1C=C(C)C)C3=O [GARCINIALIPTONE B]
HT-29 [1]
  Activity: 73.8%
[2]
  Activity: Non-toxic
[4]
  Activity: Non-toxic

## CC(C)=CCC/C(C)=C/C[C@H]1C[C@]2(C/C=C(\C)CCC=C(C)C)C(=O)[C@@](CC=C(C)C)(C(=O)C(C(=O)c3ccc(O)c(O)c3)=C2O)C1(C)C [OBLONGIFOLIN D]
HT-29 [1]
  Activity: inactive
HCT-116
  Activity: inactive
[2]
  Activity: Non-toxic
[4]
  Activity: Non-toxic

## CC(C)=CC[C@H]1C[C@@]23C[C@@H](CC=C(C)C)C(C)(C)[C@@](CC=C(C)C)(C(=O)C(C(=O)c4ccc(O)c(O)c4)=C2OC1(C)C)C3=O [CAMBOGIN]
HT-29 [1]
  Activity: Active
HCT-116
  Activity: Active
[2]
  Activity: Non-toxic
[4]
  Activity: Non-toxic

## CC(C)=CCC/C(C)=C/C[C@@H]1C[C@]2(CC=C(C)C)C(=O)[C@@](CC=C(C)C)(C(=O)C(C(=O)c3ccc(O)c(O)c3)=C2O)C1(C)C [OBLONGIFOLIN B]
HT-29 [1]
  Activity: Active
HCT-116
  Activity: Active
[2]
  Activity: Non-toxic
[4]
  Activity: Non-toxic

## CC(C)=CCC/C(C)=C/C[C@@H]1C[C@@]2(C/C=C(\C)CCC=C(C)C)C(=O)[C@](CC=C(C)C)(C(=O)C(C(=O)c3ccc(O)c(O)c3)=C2O)C1(C)C [GUTTIFERONE B]
HT-29 [1]
  Activity: Active
HCT-116
  Activity: Active
[2]
  Activity: Non-toxic
[4]
  Activity: Non-toxic

## CC(C)=CCC/C(C)=C/C[C@@H]1C[C@]2(CC=C(C)C)C(=O)[C@@](CC=C(C)C)(C(=O)C(C(=O)c3cccc(O)c3)=C2O)[C@@]1(C)CCC=C(C)C [GARCICOWIN B]
[2]
  Activity: Non-toxic
[4]
  Activity: Non-toxic

## CC(C)=CCC/C(C)=C/C[C@H]1CC(C)(C)OC2=CC(=O)[C@]3(CC=C(C)C)C(=O)[C@@]21CC[C@]3(C)CCC=C(C)C [GARCICOWIN A]
[2]
  Activity: Non-toxic
[4]
  Activity: Non-toxic

## CC(C)=CCC/C(C)=C/C[C@@H]1C[C@]2(CC=C(C)C)C(=O)[C@@](CC=C(C)C)(C(=O)C(C(=O)c3ccc(O)c(O)c3)=C2O)[C@@]1(C)CCC=C(C)C [OBLONGIFOLIN C]
HT-29 [1]
  Activity: Active
HCT-116
  Activity: Active
[2]
  Activity: Non-toxic
[4]
  Activity: Non-toxic
